Laboratory results taken from ChEMBL document CHEMBL4270541, “Synthesis and antimicrobial evaluation of amino sugar-based naphthoquinones and isoquinoline-5,8-diones and their halogenated compounds” (Eur J Med Chem, 2018).
≈ marks a conversion by molar mass, not a printed value. Calls of active or inactive are those of the source. The calls are words filed in the database; no cut-off is given here.

Columns and labels:
Enterococcus faecalis = test: Antimicrobial activity against Enterococcus faecalis INCQS 00234 ATCC 29212 assessed as zone of inhibition at 5 mg/ml after 18 to 24 hrs by disc diffusion method; assay type: functional; conditions: ATCC 29212 INCQS 00234, read-out: IZ
Staphylococcus aureus [1] = test: Antimicrobial activity against Staphylococcus aureus INCQS 00015 ATCC 25923 assessed as zone of inhibition at 5 mg/ml after 18 to 24 hrs by disc diffusion method; assay type: functional; conditions: read-out: IZ
[2] = system: Staphylococcus epidermidis; test: Antimicrobial activity against Staphylococcus epidermidis INCQS 00016 ATCC 12228 assessed as zone of inhibition at 5 mg/ml after 18 to 24 hrs by disc diffusion method; assay type: functional; conditions: ATCC 12228 INCQS 00016, read-out: IZ
Staphylococcus simulans [3] = test: Antimicrobial activity against Staphylococcus simulans INCQS 00254 ATCC 27851 assessed as zone of inhibition at 5 mg/ml after 18 to 24 hrs by disc diffusion method; assay type: functional; conditions: read-out: IZ
Staphylococcus aureus [4] = test: Antimicrobial activity against methicillin-resistant Staphylococcus aureus BMB9393 assessed as zone of inhibition at 5 mg/ml after 18 to 24 hrs by disc diffusion method; assay type: functional; conditions: read-out: IZ
Escherichia coli [5] = test: Antimicrobial activity against Escherichia coli INCQS 00033 ATCC 25922 assessed as zone of inhibition at 5 mg/ml after 18 to 24 hrs by disc diffusion method; assay type: functional; conditions: ATCC 25922 INCQS 00033, read-out: IZ
Proteus mirabilis = test: Antimicrobial activity against Proteus mirabilis INCQS 00095 ATCC 15290 assessed as zone of inhibition at 5 mg/ml after 18 to 24 hrs by disc diffusion method; assay type: functional; conditions: read-out: IZ
Klebsiella pneumoniae = test: Antimicrobial activity against Klebsiella pneumoniae INCQS 00083 ATCC 4352 assessed as zone of inhibition at 5 mg/ml after 18 to 24 hrs by disc diffusion method; assay type: functional; conditions: read-out: IZ
Pseudomonas aeruginosa [6] = test: Antimicrobial activity against Pseudomonas aeruginosa INCQS 00099 ATCC 27853 assessed as zone of inhibition at 5 mg/ml after 18 to 24 hrs by disc diffusion method; assay type: functional; conditions: read-out: IZ
[7] = system: Staphylococcus epidermidis; test: Antimicrobial activity against Staphylococcus epidermidis INCQS 00016 ATCC 12228 after 24 hrs by microdilution assay; assay type: functional; conditions: ATCC 12228 INCQS 00016, 24 h
[8] = system: Staphylococcus epidermidis; test: Ratio of MBC99.9 to MIC for Staphylococcus epidermidis INCQS 00016 ATCC 12228; assay type: functional, ATCC 12228 INCQS 00016
In short: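 MBC/MIC ratio from the 24 h, 37°C microdilution MIC and the agar-plating MBC (99.9% growth inhibition). A ratio ≤2 was classed as bactericidal and ≥4 as bacteriostatic.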

[9] = system: Staphylococcus epidermidis; test: Bactericidal activity against Staphylococcus epidermidis INCQS 00016 ATCC 12228 incubated for 24 hrs followed by transfer of microbial suspension to agar plates and measured after 24 hrs post transfer by resazurin dye-based colorimetric analysis; assay type: functional; conditions: ATCC 12228 INCQS 00016, 24 h, read-out: MBC99.9
In short: (§1)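 For MBC, 10 µL from each clear MIC well was plated on agar and incubated 24 h at 37°C. MBC is the minimum concentration inhibiting 99.9% of growth. […] Triplicate.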

[10] = Hemolytic activity against human erythrocytes assessed as hemolysis at 200 ug/ml after 3 hrs by spectrophotometric analysis relative to control; assay type: ADME, cell-based, Erythrocyte; conditions: read-out: Activity
In short: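 Erythrocytes collected in citrate tubes, washed three times with PBS pH 7.4 by centrifugation and resuspended in PBS. Incubated with compounds at 200 µg/mL for 3 h at 37°C. Released hemoglobin was read in the supernatant at 545 nm against 1% Triton X-100 (complete lysis) and 1% DMSO (negative control). Below 10% hemolysis was taken as hemocompatible. Three independent experiments.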

Staphylococcus aureus [11] = test: Antimicrobial activity against Staphylococcus aureus INCQS 00015 ATCC 25923 at 256 ug/ml after 24 hrs by microdilution assay; assay type: functional, organism-based
Staphylococcus simulans [12] = test: Antimicrobial activity against Staphylococcus simulans INCQS 00254 ATCC 27851 at 256 ug/ml after 24 hrs by microdilution assay; assay type: functional, organism-based
Staphylococcus aureus [13] = test: Antimicrobial activity against methicillin-resistant Staphylococcus aureus BMB9393 at 256 ug/ml after 24 hrs by microdilution assay; assay type: functional, organism-based
Escherichia coli [14] = test: Antimicrobial activity against Escherichia coli INCQS 00033 ATCC 25922 at 256 ug/ml after 24 hrs by microdilution assay; assay type: functional, organism-based; conditions: ATCC 25922 INCQS 00033
Pseudomonas aeruginosa [15] = test: Antimicrobial activity against Pseudomonas aeruginosa INCQS 00099 ATCC 27853 at 256 ug/ml after 24 hrs by microdilution assay; assay type: functional, organism-based
Staphylococcus aureus [16] = test: Bactericidal activity against Staphylococcus aureus INCQS 00015 ATCC 25923 at 256 ug/ml incubated for 24 hrs followed by transfer of microbial suspension to agar plates and measured after 24 hrs post transfer by resazurin dye-based colorimetric analysis; assay type: functional, organism-based; in short: as §1
Staphylococcus simulans [17] = test: Bactericidal activity against Staphylococcus simulans INCQS 00254 ATCC 27851 at 256 ug/ml incubated for 24 hrs followed by transfer of microbial suspension to agar plates and measured after 24 hrs post transfer by resazurin dye-based colorimetric analysis; assay type: functional, organism-based; in short: as §1
Staphylococcus aureus [18] = test: Bactericidal activity against methicillin-resistant Staphylococcus aureus BMB9393 at 256 ug/ml incubated for 24 hrs followed by transfer of microbial suspension to agar plates and measured after 24 hrs post transfer by resazurin dye-based colorimetric analysis; assay type: functional, organism-based
In short: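 From MIC wells with no visible growth, 10 µL is transferred to agar plates and incubated 24 h at 37°C. MBC is the minimum concentration inhibiting 99.9% of growth. […] Triplicate.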

Escherichia coli [19] = test: Bactericidal activity against Escherichia coli INCQS 00033 ATCC 25922 at 256 ug/ml incubated for 24 hrs followed by transfer of microbial suspension to agar plates and measured after 24 hrs post transfer by resazurin dye-based colorimetric analysis; assay type: functional, organism-based; conditions: ATCC 25922 INCQS 00033; in short: as §1
Pseudomonas aeruginosa [20] = test: Bactericidal activity against Pseudomonas aeruginosa INCQS 00099 ATCC 27853 at 256 ug/ml incubated for 24 hrs followed by transfer of microbial suspension to agar plates and measured after 24 hrs post transfer by resazurin dye-based colorimetric analysis; assay type: functional, organism-based; in short: as §1

Compound | zone of inhibition at 5000 µg/mL (Enterococcus faecalis) | zone of inhibition at 5000 µg/mL (Staphylococcus aureus [1]) | zone of inhibition at 5000 µg/mL [2] | zone of inhibition at 5000 µg/mL (Staphylococcus simulans [3]) | zone of inhibition at 5000 µg/mL (Staphylococcus aureus [4]) | zone of inhibition at 5000 µg/mL (Escherichia coli [5]) | zone of inhibition at 5000 µg/mL (Proteus mirabilis) | zone of inhibition at 5000 µg/mL (Klebsiella pneumoniae) | zone of inhibition at 5000 µg/mL (Pseudomonas aeruginosa [6]) | MIC [7] | Ratio [8] | MBC [9] | hemolysis at 3 h, 200 ug/ml [10] | Activity (Staphylococcus aureus [11]) | Activity (Staphylococcus simulans [12]) | Activity (Staphylococcus aureus [13]) | Activity (Escherichia coli [14]) | Activity (Pseudomonas aeruginosa [15]) | Activity (Staphylococcus aureus [16]) | Activity (Staphylococcus simulans [17]) | further results
COC(=O)c1c(C)nc(C)c2c1C(=O)C(Cl)=C(NC[C@H]1O[C@@H]3OC(C)(C)O[C@@H]3[C@H]1O)C2=O | 0 mm | 0 mm | 8 mm | 0 mm | 0 mm | 0 mm | 0 mm | 0 mm | 0 mm | 32 µg/mL (≈ 68.5 µM) | 1 | 32 µg/mL (≈ 68.5 µM) | 10.1 to 14.4% | inactive | inactive | inactive | inactive | inactive | inactive | inactive | Activity (Staphylococcus aureus [18]): inactive; Activity (Escherichia coli [19]): inactive; Activity (Pseudomonas aeruginosa [20]): inactive
COC(=O)c1c(C)nc(C)c2c1C(=O)C(Br)=C(NC[C@H]1O[C@@H]3OC(C)(C)O[C@@H]3[C@H]1O)C2=O | 0 mm | 0 mm | 7 mm | 0 mm | 0 mm | 0 mm | 0 mm | 0 mm | 0 mm | 64 µg/mL (≈ 125 µM) | 1 | 64 µg/mL (≈ 125 µM) | < 10% | inactive | inactive | inactive | inactive | inactive | inactive | inactive | Activity (Staphylococcus aureus [18]): inactive; Activity (Escherichia coli [19]): inactive; Activity (Pseudomonas aeruginosa [20]): inactive
COC(=O)c1c(C)nc(C)c2c1C(=O)C=C(NC[C@H]1O[C@@H]3OC(C)(C)O[C@@H]3[C@H]3OC(C)(C)O[C@H]31)C2=O | 0 mm | 0 mm | 9 mm | 0 mm | 0 mm | 0 mm | 0 mm | 0 mm | 0 mm | 256 µg/mL (≈ 509 µM) | 1 | 256 µg/mL (≈ 509 µM) | < 10% | inactive | inactive | inactive | inactive | inactive | inactive | inactive | Activity (Staphylococcus aureus [18]): inactive; Activity (Escherichia coli [19]): inactive; Activity (Pseudomonas aeruginosa [20]): inactive
